Most compounds without a hit are left out; they make up all but 3.4% or so of the library.
ANO1 activ = activates or potentiates the mouse TMEM16A chloride channel; AID 623877; 0.3% of 340,000 active; HEK293 TMEM16A/YFP-H148Q/I152L, iodide quench fluorescence; stronger effect = lower value; Q8BHY3; B-score at 10 µM;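 active = fluorescence-ratio B-score plate-corrected deviation score at least 3 library SD below zero, with starting fluorescence score within 5 deviations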;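 also: channel opened by trigger with iodide after compound preincubation; score built on the fluorescence ratio of max minus min over baseline; more negative score means more quench and so TMEM16A activation or potentiation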
CHT inh = inhibitors of human choline transporter CHT. Q9GZV3. AID 488975. B-score at 10 µM. CHT-expressing cells, membrane potential dye, choline response; stronger effect = lower value. 0.86% of 310,000 active;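 active = B-score over 3 SD under the library average, and starting fluorescence ratio not unusually high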;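 also: choline stimulus applied at its EC90 after an EC20 pre-addition; B-score computed on integrated fluorescence ratio after choline addition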
Target sequence (Q9GZV3 whole entry, looked up): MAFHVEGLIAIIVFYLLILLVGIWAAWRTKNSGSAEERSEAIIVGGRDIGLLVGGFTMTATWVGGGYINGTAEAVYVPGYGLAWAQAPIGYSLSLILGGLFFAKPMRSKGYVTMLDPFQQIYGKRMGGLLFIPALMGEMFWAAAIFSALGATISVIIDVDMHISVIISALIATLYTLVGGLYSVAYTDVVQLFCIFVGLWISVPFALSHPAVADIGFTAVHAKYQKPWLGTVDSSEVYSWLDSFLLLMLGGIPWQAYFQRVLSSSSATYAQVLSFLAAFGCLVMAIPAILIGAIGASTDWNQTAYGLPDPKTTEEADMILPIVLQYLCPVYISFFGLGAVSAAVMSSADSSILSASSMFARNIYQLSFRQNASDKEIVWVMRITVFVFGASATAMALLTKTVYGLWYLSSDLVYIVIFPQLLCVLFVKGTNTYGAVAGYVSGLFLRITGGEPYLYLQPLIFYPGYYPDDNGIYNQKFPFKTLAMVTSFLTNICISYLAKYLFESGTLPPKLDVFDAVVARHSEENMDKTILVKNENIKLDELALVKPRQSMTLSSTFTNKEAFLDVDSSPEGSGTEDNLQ
CHT allo act = human CHT allosteric activation | 0.49% of 310,000 active | CHT-expressing cells, membrane potential dye, choline EC20; stronger effect = higher value; LV-AA mutant CHT in HEK293 cells | AID 488977 | B-score at 10 µM;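 active = initial fluorescence not abnormally high and integrated response B-score, plate-corrected, over 3 SD above library mean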
TMEM16A inh = mouse TMEM16A channel inhibition, primary screen; HEK293 TMEM16A/YFP iodide influx fluorescence, ionomycin; normalized B-score (activity score, 25-100; higher = stronger inhibition) at 10 µM; 1.2% of 310,000 active; AID 588511;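 active = ratio plate-corrected score three or more library SD toward inhibition, starting fluorescence score within five deviations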;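 also: score derived from kinetic fluorescence span divided by baseline fluorescence per well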
VIM-2 inh = blocks Pseudomonas aeruginosa VIM-2 metallo-beta-lactamase. 0.89% of 290,000 active. inhibition, % at 5.6 µM. AID 1527. purified VIM-2, nitrocefin hydrolysis, epi-absorbance fluorescence;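 active = inhibition above the mean of all tested compounds plus 3 SD, cutoff set per screening run, cut at about 7.5% in these data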;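 also: red hydrolysis product quenches plate fluorescence so inhibitors raise well fluorescence; 0% = enzyme with DMSO and 100% = DMSO without enzyme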
IMP-1 inh = inhibitors of Pseudomonas aeruginosa IMP-1 metallo-beta-lactamase. purified IMP-1, nitrocefin hydrolysis, epi-absorbance fluorescence. inhibition, % at 5.6 µM. 0.45% of 290,000 active. AID 1556;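 active = inhibition above the mean plus 3 SD of all compounds in the same screening run, cut at about 4.5% in these data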;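 also: 0% = IMP-1 with DMSO and 100% = DMSO wells lacking enzyme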
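System – purified recombinant IMP-1 beta-lactamase · Input – IMP-1 dispensed at 0.2 nM · Timing – 15 min preincubation plus 25 min reaction at 25 °C · Signal – Epi-absorbance fluorescence, 480 nm excitation, 530 nm emission · Measure – percent IMP-1 inhibition derived from blank-referenced optical density · Controls – Enzyme-plus-DMSO low control, enzyme-free DMSO high control · Replication – singlicate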
The depositor's hits bear a star; i = inactive; · = not tested or not shown; ! = not active in a repeat.

SMILES | ANO1 activ | CHT inh | CHT allo act | TMEM16A inh | VIM-2 inh | IMP-1 inh
CCOC(=O)[C@@H]1[C@H]2COc3ccccc3[C@H]2N2C(=O)N(c3ccc(Cl)cc3)C(=O)[C@@]12C | i | i | i | i | -2 | -2
N#C/C(=C\c1ccc(OCC(N)=O)cc1)S(=O)(=O)c1ccccc1 | i | i | i | i | 1 | -3
C/C(=N\NC(=O)c1ccc(O)cc1)c1ccc2c(c1)Nc1ccccc1S2 | i | i | i | 25* | -4 | -2
Cn1nccc1C(=O)Nc1nnc(C2CC2)s1 | i | i | i | i | -4 | -6
O=C(O)CC(CC(=O)NCC(O)c1ccccc1)c1ccccc1 (stereo unspecified) | i | i | i | i | 0 | -5
COc1cc(C)c(COc2ncnc3ccccc23)cc1OC | i | i | i | i | -2 | -2
O=C(NC1CC1(c1ccccc1)c1ccccc1)c1ccccc1 (stereo unspecified) | -9.3* | · | · | · | · | ·
CCCCC(=O)Nc1ccc(N2CCN(S(C)(=O)=O)CC2)cc1 | i | i | i | i | -2 | -2
O=C(COc1ccc([N+](=O)[O-])cc1)NNC(=O)Nc1cccc(F)c1 | i | i | i | i | -4 | -3
COc1ccc(C(=O)N2CCN(S(=O)(=O)c3ccc4c(c3)OCCO4)CC2)cc1OC | i | · | · | · | · | ·
NS(=O)(=O)c1ccc(CCNC(=O)CNC(=O)COc2ccccc2)cc1 | -4.7* | i | i | i | -1 | 3
O=C1CSC(=S)N1c1cccc(F)c1 | i | i | i | i | 2 | 4.9*
CN(C)c1c([N+](=O)[O-])cc(N2C(=O)C=CC2=O)cc1[N+](=O)[O-] | i | · | · | · | · | ·
CCN(CC(=O)Nc1ccc(N2CCOCC2)cc1)C(=O)Cc1ccccc1 | -32* | · | · | · | · | ·
S=c1[nH]nc(-c2ccncc2)n1Cc1ccccc1 | i | i | i | i | 5 | -2
C[C@H]1CC[C@H]2C(=O)N3[C@H](c4ccccc4Br)[C@@H](C)CC[C@H]3C(=O)N2[C@@H]1c1ccccc1Br | · | i | 8.1* | i | -2 | -1
O=C(CN1CCN(CN2C(=O)NC3(CCCCCC3)C2=O)CC1)Nc1ccc(F)cc1 | i | · | · | · | · | ·
O=C(COC(=O)c1cc(Cl)nc(Cl)c1)NCc1ccc2c(c1)OCO2 | i | · | · | · | · | ·
FC(F)Sc1ccc(NC(=S)NCC2CCCCC2)cc1 | i | i | i | 100* | -6 | -3
COc1ccc(-c2cc(C(=O)OCC(=O)N(C)C)c3ccccc3n2)cc1 | i | i | i | i | 1 | 4.7*
COc1ccc(-n2nnnc2CNC(=O)C(=O)c2c(C)[nH]c3ccccc23)cc1 | i | i | i | i | · | ·
CCOC(=O)CC(NS(=O)(=O)c1ccc(NC(C)=O)cc1)c1ccc(OCC)cc1 (stereo unspecified) | i | i | i | 25* | 0 | -6
Cc1cc(C)c2c(c1)C1C=CCC1C(c1ccc(S(=O)(=O)N3CCOCC3)cc1)N2 (stereo unspecified) | i | i | i | i | -1 | 5.8*
CS(=O)(=O)Nc1ccccc1C(=O)Nc1cccc(Cl)c1 | i | i | i | 25* | -3 | -7
CCc1ccc(C(=O)NNC(=O)c2cc(S(=O)(=O)N(C)C)ccc2N2CCCC2)cc1 | i | i | i | i | -2 | -3
SMILES | ANO1 activ | CHT inh | CHT allo act | TMEM16A inh | VIM-2 inh | IMP-1 inh
N#Cc1cccc(NC(=O)COc2ccc(-n3ccnc3)cc2)c1 | i | i | i | 25* | 5 | 1
COc1cccc(C(C)=C2SC(=S)NC2=O)c1 | i | · | · | · | · | ·
Cc1[nH]nc(-c2ccc(O)cc2O)c1-c1ccc(Cl)cc1 | i | i | i | 100* | -4 | 1
C=CCn1c(-c2ccoc2)n[nH]c1=S | i | i | i | i | 10* | -4
CCCCCCCCCCCCCCCCn1cc[n+](C)c1 | i | i | i | 25*! | -2 | -2
Cc1ccc(Sc2ccc(NC(=O)CCN3C(=O)NC4(CCCC4)C3=O)cc2)c(C)c1 | -24* | · | · | · | · | ·
COc1ccc(CSc2ccc(S(=O)(=O)N3CCCCC3)cn2)cc1F | -23* | · | · | · | · | ·
O=C(COC(=O)c1cccc(Cl)c1)Nc1cccc(S(=O)(=O)NC2=NCCC2)c1 | i | · | · | · | · | ·
Cc1nn(CC(=O)N2CCc3ccccc3C2)c(C)c1Cl | i | i | i | i | -1 | -2
O=C(c1ccco1)N1N=C(c2ccc(Br)cc2)CC1c1ccco1 (stereo unspecified) | i | · | · | · | · | ·
Cc1cc(-n2ccnc2)n2c(nc3ccccc32)c1C#N | i | i | i | i | 7.7* | 3
Cc1cc(-c2nnc(CCC(=O)NCc3ccc(OC(F)(F)F)cc3)o2)no1 | i | i | i | i | -2 | -4
CCNc1nc2ccccc2[nH]1 | i | i | i | i | -5 | 0
COc1ccc(CCNC(=O)C(=O)NCC2CCCN2S(=O)(=O)c2ccccc2)cc1OC (stereo unspecified) | i | i | i | 25* | · | ·
COc1ccc(S(=O)(=O)N2CCCCC2)cc1C(=O)N1CCCC1 | i | i | i | i | -3 | -1
CCCCCCCCCC(=O)N1CCN(c2cc3c(cc2F)c(=O)c(C(=O)O)cn3CC)CC1 | -8.6* | i | i | i | -3 | -1
COc1c(C=O)cc2c3c1CCCN3CCC2 | i | i | i | i | -1 | -2
COCCSc1ccccc1C(=O)NCC1CCCO1 (stereo unspecified) | i | i | i | i | 1 | 3
COc1ccccc1N(CC(=O)N1CCCC1)S(=O)(=O)c1cc([N+](=O)[O-])ccc1Cl | i | · | · | · | · | ·
CCOC(=O)CN1CC23C=CC(O2)C(C(=O)NCCc2ccccc2)C3C1=O (stereo unspecified) | -11* | i | i | i | -3 | -5
O=C(NC1CCN(Cc2ccc(Cl)cc2)CC1)c1cn(-c2ccccc2)nc1-c1cccnc1 | i | · | · | · | · | ·
COc1ccc(S(=O)(=O)N2CCOCC2)cc1NS(=O)(=O)c1ccc(F)c(F)c1 | i | · | · | · | · | ·

Source: PubChem
